Active and inactive are the calls of the source. No cut-off for these calls is given here.
What was measured:
Rodentolepis nana [1] = test: Cestodicidal activity against Hymenolepis nana infected in rat assessed as reduction in 98 to 100% of worm load at 250 mg/kg, po after 3 days; format: functional, organism-based; set-up: dose 250 mg/kg
Outline: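 Newly weaned male Freiburg-strain rats (25-30 g) infected orally with 200 viable H. nana ova; faecal ova-positive animals treated on day 15 after overnight fast. Single oral dose, starting at 250 mg/kg, then 100, 50, 13, 7.5 mg/kg; three treated, three untreated controls per group. Sacrificed day 3 post-treatment after fasting; small intestine worms collected and scored. Minimum effective dose: lowest giving score ≤10% of control.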

Rodentolepis nana [2] = test: Cestodicidal activity against Hymenolepis nana infected in po dosed rat assessed as […] after 3 days; format: functional; conditions: 72 h, read-out: MED
[3] = Cestodicidal activity against Hymenolepis diminuta infected in rat assessed as reduction in worm load at 10 mg/kg, po relative to control; format: functional; set-up: scale not given: the % may be the effect or the level left
Outline: (§1)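 Single oral 10 mg/kg dose, with worm-load reduction as the read-out. H. diminuta was tested in rats; Taenia sp. was tested in naturally infected dogs.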

Taenia = test: Cestodicidal activity against Taenia species infected in dog assessed as reduction in worm load at 10 mg/kg, po relative to control; format: functional; set-up: scale not given: the % may be the effect or the level left; outline: as §1
Rattus norvegicus [4] = test: Toxicity in rat at 5 g/kg, po; format: organism-based; conditions: in vivo, 5000 mg/kg
Rattus norvegicus [5] = test: Toxicity in rat at 5 g/kg, ip; format: organism-based; conditions: in vivo, 5000 mg/kg
Rattus norvegicus [6] = test: Toxicity in rat at 5 g/kg, po assessed as mortality; format: organism-based; conditions: in vivo, 5000 mg/kg
Rattus norvegicus [7] = test: Toxicity in rat at 5 g/kg, ip assessed as mortality; format: organism-based; conditions: in vivo, 5000 mg/kg
Rattus norvegicus [8] = test: Toxicity in rat infected with Hymenolepis nana at 1 g/kg; format: organism-based; conditions: in vivo, 1000 mg/kg
Outline: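 Young rats infected with H. nana received 1 g/kg, and tolerance was assessed.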

Mastomys natalensis [9] = test: Toxicity in po dosed natal multimammate mouse; format: organism-based; conditions: in vivo
Outline: (§2)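 Acute toxicity study in Mastomys natalensis and dogs, with the compound given orally or intraperitoneally.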

Mastomys natalensis [10] = test: Toxicity in ip dosed natal multimammate mouse; format: organism-based; conditions: in vivo; outline: as §2
Canis familiaris [11] = test: Toxicity in po dosed dog; format: organism-based, Canis lupus familiaris; conditions: in vivo; outline: as §2
Canis familiaris [12] = test: Toxicity in ip dosed dog; format: organism-based, Canis lupus familiaris; conditions: in vivo; outline: as §2

Row | SMILES | Activity (Rodentolepis nana [1]) | other results
1 | O=c1c2ccc3ccccc3c2oc(=S)n1-c1ccc(Cl)cc1[N+](=O)[O-] | inactive | –
2 | O=c1oc2c(ccc3ccccc32)c(=O)n1-c1ccc([N+](=O)[O-])cc1 | inactive | –
3 | O=C(Nc1ccc(Cl)cc1[N+](=O)[O-])c1ccc2ccccc2c1O | inactive | –
4 | O=c1oc2c(cc(Br)c3ccccc32)c(=O)n1-c1ccc([N+](=O)[O-])cc1Cl | inactive | –
5 | O=c1c2ccc3ccccc3c2oc(=S)n1-c1ccc([N+](=O)[O-])cc1 | inactive | –
6 | O=c1c2ccc3ccccc3c2oc(=S)n1-c1ccc(Cl)cc1Cl | inactive | –
7 | O=C(Nc1ccc([N+](=O)[O-])cc1Cl)c1cc(Br)c2ccccc2c1O | – | minimal effective dose (Rodentolepis nana [2]): 13 mg/kg
8 | O=C(Nc1ccccc1[N+](=O)[O-])c1ccc2c(Br)cccc2c1O | – | minimal effective dose (Rodentolepis nana [2]): 250 mg/kg
9 | O=c1c2ccc3ccccc3c2oc(=S)n1-c1ccc(Cl)c([N+](=O)[O-])c1 | inactive | –
10 | O=C(Nc1ccc(N=C=S)cc1)c1ccc2ccccc2c1O | – | minimal effective dose (Rodentolepis nana [2]): 100 mg/kg
11 | Nc1ccccc1NC(=O)c1ccc2ccccc2c1O | inactive | –
12 | O=C(Nc1ccc(Cl)cc1[N+](=O)[O-])c1cc(Br)c2ccccc2c1O | – | minimal effective dose (Rodentolepis nana [2]): 250 mg/kg
13 | O=c1c2cc(Br)c3ccccc3c2oc(=S)n1-c1ccc(Cl)cc1[N+](=O)[O-] | inactive | –
14 | O=C(Nc1ccc([N+](=O)[O-])cc1)c1ccc2ccccc2c1O | inactive | –
15 | O=C(Nc1ccc([N+](=O)[O-])cc1Cl)c1cc(Cl)ccc1O [NICLOSAMIDE] | – | minimal effective dose (Rodentolepis nana [2]): 50 mg/kg
16 | O=C(Nc1ccc(N2CCN(c3ccccc3)CC2)c([N+](=O)[O-])c1)c1ccc2ccccc2c1O | inactive | –
17 | Nc1ccc(NC(=O)c2cc(Br)c3ccccc3c2O)c(Cl)c1 | inactive | –
18 | O=c1oc2c(ccc3ccccc32)c(=O)n1-c1ccc([N+](=O)[O-])cc1Cl | inactive | –
19 | O=C(Nc1ccc(N=C=S)cc1Cl)c1cc(Br)c2ccccc2c1O | – | minimal effective dose (Rodentolepis nana [2]): 250 mg/kg
20 | O=C(Nc1ccc([N+](=O)[O-])cc1)c1cc(Br)c2ccccc2c1O | – | minimal effective dose (Rodentolepis nana [2]): 100 mg/kg
21 | O=c1c2ccc3ccccc3c2oc(=S)n1-c1ccc([N+](=O)[O-])cc1Cl | inactive | –
22 | O=C(Nc1ccc(N2CCCC2)c([N+](=O)[O-])c1)c1ccc2ccccc2c1O | inactive | –
23 | O=C(Nc1ccc(N=C=S)cc1Cl)c1ccc2ccccc2c1O | – | minimal effective dose (Rodentolepis nana [2]): 7.5 mg/kg; Activity [3]: 100%; Activity (Taenia): 100%; Activity (Rattus norvegicus [4]): Non-toxic; Activity (Rattus norvegicus [5]): Non-toxic; Activity (Rattus norvegicus [6]): Non-toxic; Activity (Rattus norvegicus [7]): Non-toxic; Activity (Rattus norvegicus [8]): Non-toxic; Activity (Mastomys natalensis [9]): Non-toxic; Activity (Mastomys natalensis [10]): Non-toxic; Activity (Canis familiaris [11]): Non-toxic; Activity (Canis familiaris [12]): Non-toxic
24 | O=C(Nc1ccc(Cl)c([N+](=O)[O-])c1)c1ccc2ccccc2c1O | inactive | –
25 | O=c1oc2c(ccc3ccccc32)c(=O)n1-c1ccccc1[N+](=O)[O-] | inactive | –

Row | SMILES | Activity (Rodentolepis nana [1]) | other results
26 | O=C(Nc1ccc([N+](=O)[O-])cc1Cl)c1ccc2ccccc2c1O | inactive | –
27 | O=C(Nc1ccc(Cl)c(N=C=S)c1)c1cc(Br)c2ccccc2c1O | – | minimal effective dose (Rodentolepis nana [2]): 100 mg/kg
28 | O=C(Nc1ccc(Cl)cc1Cl)c1ccc2ccccc2c1O | inactive | –
29 | CN1CCN(c2ccc(NC(=O)c3ccc4ccccc4c3O)cc2[N+](=O)[O-])CC1 | inactive | –
30 | O=c1c2cc(Br)c3ccccc3c2oc(=S)n1-c1ccc([N+](=O)[O-])cc1Cl | inactive | –
31 | O=c1oc2c(ccc3ccccc32)c(=O)n1-c1ccc(Cl)c([N+](=O)[O-])c1 | inactive | –
32 | CC1CCN(c2ccc(NC(=O)c3ccc4ccccc4c3O)cc2[N+](=O)[O-])CC1 | inactive | –
33 | Nc1ccc(NC(=O)c2ccc3ccccc3c2O)cc1 | inactive | –
34 | Nc1cc(NC(=O)c2ccc3ccccc3c2O)ccc1Cl | inactive | –
35 | Nc1ccc(NC(=O)c2cc(Br)c3ccccc3c2O)cc1 | inactive | –
36 | CC1CCCN(c2ccc(NC(=O)c3ccc4ccccc4c3O)cc2[N+](=O)[O-])C1 (stereo not given) | inactive | –
37 | O=c1oc2c(cc(Br)c3ccccc32)c(=O)n1-c1ccc(Cl)cc1[N+](=O)[O-] | inactive | –
38 | O=c1oc2c(ccc3ccccc32)c(=O)n1-c1ccc(Cl)cc1Cl | inactive | –
39 | O=C(Nc1ccc(Cl)cc1Cl)c1cc(Br)c2ccccc2c1O | – | minimal effective dose (Rodentolepis nana [2]): 50 mg/kg
40 | O=C(Nc1ccccc1[N+](=O)[O-])c1ccc2ccccc2c1O | inactive | –
41 | O=C(Nc1ccc(N2CCOCC2)c([N+](=O)[O-])c1)c1ccc2ccccc2c1O | inactive | –
42 | Nc1ccccc1NC(=O)c1cc(Br)c2ccccc2c1O | inactive | –
43 | O=c1c2ccc3ccccc3c2oc(=S)n1-c1ccccc1[N+](=O)[O-] | inactive | –
44 | O=c1c2cc(Br)c3ccccc3c2oc(=S)n1-c1ccccc1[N+](=O)[O-] | inactive | –
45 | Nc1cc(Cl)ccc1NC(=O)c1ccc2ccccc2c1O | inactive | –
46 | O=c1c2cc(Br)c3ccccc3c2oc(=S)n1-c1ccc([N+](=O)[O-])cc1 | inactive | –
47 | O=C(Nc1ccc(N2CCCCC2)c([N+](=O)[O-])c1)c1ccc2ccccc2c1O | inactive | –
48 | O=c1oc2c(cc(Br)c3ccccc32)c(=O)n1-c1ccc(Cl)cc1Cl | inactive | –
49 | Nc1ccc(NC(=O)c2ccc3ccccc3c2O)c(Cl)c1 | inactive | –
